TCR-CD3 inh = inhibitors of human TCR-CD3 interaction | TAMRA-labeled TCR probe fluorescence, biochemical | inhibition, % at 9.4 µM | 0.37% of 360,000 active | AID 651800; in the data active = inhibition above about 19%;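 note: recombinant mutant TCR 2C K166C tagged with TAMRA read by polarization; 0% = receptor in buffer alone and 100% = receptor with positive control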
PRMT1 inh = inhibitors of human PRMT1. inhibition, % at 2.79 µM. recombinant PRMT1, activity-based probe fluorescence polarization. 1.3% of 370,000 active. AID 652257. Q99873;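 active = inhibition above about 21% made by adding two undisclosed values, limit read from the data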
SIAE primary = blocks human sialic acid acetylesterase. inhibition, % at 9.66 µM. AID 1053197. Q9HAT2. 0.69% of 370,000 active. SIAE FP-Rh probe binding, fluorescence polarization;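 active = inhibition above a cutoff: mean of compounds within the control limits plus 3 SD of those, cut at about 17% in these data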;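 note: 0% = plate median of compound wells and 100% = probe without SIAE protein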
mABHD4 FP = ABHD4 (mouse) inhibition, primary FP screen. AID 720543. 0.54% of 370,000 active. inhibition, % at 8.92 µM. Q8VD66. purified mABHD4, FP-Rh probe fluorescence polarization;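 active = inhibition exceeding the mean over every tested compound plus 3 SD, cut at about 30% in these data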;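 note: 0% = plate median of compound wells and 100% = S159A mutant with DMSO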
Target sequence (Q8VD66 whole entry, looked up): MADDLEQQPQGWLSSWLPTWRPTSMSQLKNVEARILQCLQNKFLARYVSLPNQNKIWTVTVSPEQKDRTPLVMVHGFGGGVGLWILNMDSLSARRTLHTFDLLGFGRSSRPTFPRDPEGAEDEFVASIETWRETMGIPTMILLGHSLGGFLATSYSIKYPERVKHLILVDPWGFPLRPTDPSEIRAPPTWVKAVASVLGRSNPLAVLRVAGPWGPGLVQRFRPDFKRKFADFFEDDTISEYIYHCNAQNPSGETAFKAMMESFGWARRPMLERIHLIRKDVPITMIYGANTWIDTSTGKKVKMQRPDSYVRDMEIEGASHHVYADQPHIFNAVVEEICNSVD
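Assay system: Wild-type mouse ABHD4 protein | Medium: HEPES pH 7.0 buffer, 150 mM NaCl, 0.01% Pluronic F-127 | Incubation: Enzyme–compound pre-incubation 45 min, then probe 60 min, both 25 °C | Technique: Fluorescence polarization with parallel and perpendicular emission, 525/598 nm | Evaluation: % inhibition of FP-Rh probe binding versus controls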
rCAG binder = binds r(CAG) RNA repeats. r(CAG) RNA repeat, TO-PRO-1 dye displacement fluorescence. inhibition, % at 3 µM. 1.3% of 370,000 active. AID 651821;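 active = inhibition above the plate cutoff, the mean of all test compounds on that plate plus 3 SD, cut at about 35% in these data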;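 note: 0% = DMSO alone and 100% = 100 µM mitoxantrone as full dye displacement; higher means more dye released from RNA so lower well fluorescence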
mABHD4 conf = confirmation of mouse ABHD4 inhibitors. 55% of 1,800 active. inhibition, % at 8.92 µM. shares compounds with mABHD4 FP. purified mABHD4, FP-Rh probe fluorescence polarization;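 active = mean inhibition across replicates above the hit cutoff set in the primary screen, cut at about 30% in these data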;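 note: 0% = wild-type ABHD4 with DMSO and 100% = catalytically dead S159A mutant with DMSO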
Active calls of the source: *; / = no result shown; ! = repeats disagree. Sampled rows, rich in hits. Any-hit rate of the full collection: about 3.3%.

SMILES	TCR-CD3 inh	PRMT1 inh	SIAE primary	mABHD4 FP	rCAG binder	mABHD4 conf
COc1cc(/C=C2\SC(=O)N(CC(=O)Nc3cccc(C)c3)C2=O)cc([N+](=O)[O-])c1O	-4	9	-4	31*	27	80*
Cc1csc(NC(=O)c2cccc(Cn3nc(C)c(Br)c3C)c2)n1	-7	3	2	50*	-1	-6
C/C(=N\Nc1cccc(C(=O)O)c1)c1cc2ccccc2o1	-8	8	1	32*	20	30*
CCC(C)Nc1nc(-c2cccc(OC)c2O)nc2ccccc12 (stereo unspecified)	-1	0	14	34*	12	37*
O=C(C1CC1)N1CCc2cc(Br)c(S(=O)(=O)NCCCN3CCCCC3)cc21	/	1	0	1	5	/
COc1ccccc1/C=c1\sc2nc(-c3ccccc3OC)nn2c1=O	0	-1	-7	-8	28	/
Cc1cccc(NC(=O)Cn2nnc(-c3ccccc3F)n2)c1C	/	-3	2	1	4	/
O=C(CNc1cccc2ccccc12)N/N=C/c1ccc(C(=O)O)cc1	-1	3	9	30*	23	21
O=C(CNC(=O)c1ccccc1Br)N/N=C/c1ccccc1O	4	3	1	-4	0	/
COC(=O)[C@]12C=CCN1[C@H](c1ccccc1)c1c(c3ccccc3n1S(=O)(=O)c1ccc(C)cc1)C2	/	4	-29	-15	11	/
CC(C)C[C@H](NC1(C(=O)NC2CCCCC2)CCCCC1)C(=O)NCCc1c[nH]c2ccccc12	/	1	11	5	/	/
CCN(CC)c1ccc(C=NNC(=O)Cc2cc(=O)[nH][nH]2)c(O)c1	/	1	12	33*	27	22
Cc1ccn2c(NC3CCCCC3)c(-c3cccc(-c4cccc(Cl)c4)c3)nc2c1	-5	3	2	38*	5	54*
CCn1c(Cc2cccs2)nnc1SCC(=O)Nc1ccc(Cl)cc1C	/	6	4	0	0	/
O=C(N/N=C1\C/C(=N\NC(=O)c2ccncc2)c2ccccc21)c1ccncc1	-5	6	7	39*	32	29
O=C(NCC1COc2ccccc2O1)c1ccc(NC(=O)c2c(Cl)cccc2Cl)cc1 (stereo unspecified)	/	-3	-20	-47	4	/
Cc1cccc(NC(=S)NCc2ccc3c(c2)cc(C)n3C)c1C	-9	8	4	30*	10	-16
COc1cc(-n2nc(C)c3c2OC(N)=C(C#N)C3c2ccccc2)c(Cl)c(Br)c1O (stereo unspecified)	-2	2	5	30*	17	40*
COc1ccc(OCC(=O)Nc2nc3ccccc3[nH]2)cc1	3	-3	-12	39*	0	39*
Nc1c(O)ccc2c1C(=O)c1ccccc1C2=O	-12	16	1	45*	24	47*
NCCOc1ccc(C23CC4CC(CC(C4)C2)C3)cc1	-3	5	0	32*	15	37*
Cc1ccc(-c2nc3nc4ccccc4nc3n2Cc2ccco2)cc1	0	2	-4	-8	2	/
Cc1ccc(N2C(=O)c3ccccc3C2C(=O)c2cc(C)ccc2O)cc1 (stereo unspecified)	3	17	-9	11	6	/
COc1cccc(N2CCN(C(=O)CSc3nc4ncccc4[nH]3)CC2)c1	/	-2	4	6	3	/
COC(=O)C[C@H]1CC[C@@H]2[C@@H](COc3ccc(NS(=O)(=O)c4ccccc4Cl)cc3C(=O)N2C)O1	/	0	10	2	7	/
O=[N+]([O-])c1ccc(N=Nc2c(Cl)cc(O)cc2Cl)cc1	0	1	26*	77*	33	85*
CCOc1ccc(Nc2ccc(C(=O)O)cc2[N+](=O)[O-])cc1	-9	-6	6	60*	6	45*
COc1cc(OC)cc(C(=O)Nc2nc(CC(=O)NCc3ccc(F)cc3)cs2)c1	-8	1	0	43*	4	35*
O=C(NC1CCCC1)c1cc2nc(-c3ccco3)cc(C(F)(F)F)n2n1	-8	3	-6	-1	-5	/
CCCCc1ccc(-c2noc(CCC(=O)NCC)n2)cc1	/	-1	2	-7	/	/
